MT1-MMP txn act – MT1-MMP promoter transcription activation. HT1080 MT1-MMP promoter luciferase reporter, luminescence, overnight; active compounds read high. activation factor at 10 µM. 86,000 compounds, 0.16% hits;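 active means activation factor of at least 2 for MT1-MMP transcription at 10 µM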
RORA act – activates the human nuclear receptor RORA | P35398 | CHO-K1 Gal4-RORA LBD luciferase reporter, luminescence; percent increase over mock-subtracted basal signal | activation, % at 10 µM | 65,000 compounds, 1.5% hits | AID 560;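 active means activation above the mean of all tested compounds plus 3 SD, cut at about 49% in these data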
Ec RNAP inh – Escherichia coli RNA polymerase inhibition; E. coli RNA polymerase, fluorescence transcription assay; inhibition, %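 (tested at 10 µM)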; 62,000 compounds, 0.2% hits; AID 559; in the data active means inhibition above about 20%
SF1 activator – SF-1 (human) activation | Q13285 | CHO-K1 Gal4-SF-1 LBD luciferase reporter; % increase over DMSO SF-1-specific signal | activation, % at 10 µM | 65,000 compounds, 1.9% hits;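 active means activation above the mean activation of all tested compounds plus 3 SD, cut at about 50% in these data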
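Test system: transient Gal4-SF-1 LBD reporter, CHO-K1; Amount: 4,000 CHO-K1 cells per well; Doses: 10 µM only; Timing: compound exposure 20 h at 37 °C; Signal: luciferase light emission; Read-out basis: percent activation relative to DMSO median and mock-transfected background; Control set: DMSO negative control and −SF1 background wells; Replicates: one test per compound.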
AP complement – orthogonal test for alternative complement pathway inhibitors. 62,000 compounds, 0.08% hits. inhibition, % at 5 µM. Human serum alternative complement pathway, LPS-coated ELISA, C3 deposition; tested in compound mixtures. AID 1235;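 active means inhibition above 30% in each of the two pooled mixtures holding the compound, so the lower value exceeds 30%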
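Test system: human serum alternative complement pathway, C3 deposition on LPS-coated wells; also added: Plate-bound LPS; doses: 5 µM per compound in ten-compound mixtures; schedule: 1 h at 37 °C; detection: Anti-C3 ELISA, OD 450 nm; evaluation: percent inhibition of C3 deposition onto LPS; repeats: two pool placements per compound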
TNAP act DEA – activates human TNAP at intermediate phosphate acceptor concentration; P05186; purified TNAP, CDP-star luminescence, 100 mM DEA, 30 min; active compounds read high; scale: 0 levamisole-inhibited, 1 vehicle-only enzyme; activation factor at 20 µM; 64,000 tested, under 10 active; AID 813;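 active means activation factor of at least 2 at 20 µM, relative to controls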
Hits are given with their value; – = inactive; · = no result given. In the library only some 2.2% were active in any assay of this set; here they are far more common.

SMILES	MT1-MMP txn act	RORA act	Ec RNAP inh	SF1 activator	AP complement	TNAP act DEA
COc1ccc(-c2nnc(SCc3ccccc3)n2N)cc1	–	–	–	66	–	–
CCCNC(=O)c1c(NC(=O)C2COc3ccccc3O2)sc2c1CCCC2 (stereo not drawn)	–	·	·	·	·	·
CCOC(=O)C1CCCN(c2ncnc3c2cnn3-c2cccc(C)c2)C1 (stereo not drawn)	–	–	–	–	–	–
Cc1c(C(=O)NCc2ccoc2)oc2ccc3c(c12)C(=O)CC(C)(C)O3	–	71	–	73	–	–
Cc1c(OCC(=O)OC(C)C)ccc2c3c(c(=O)oc12)CCC3	–	–	–	–	–	–
CCOc1ccc(C2C=C(c3ccc(C)cc3)Nc3nnnn32)cc1 (stereo not drawn)	–	–	–	–	–	–
Cc1nn2c(-c3cccc(NC(=O)CSc4nc5ccccc5o4)c3)nnc2c2ccccc12	–	–	–	–	–	–
Cc1sc2nc3n(c(=O)c2c1C)Cc1ccccc1-3	–	73.2	–	56.1	–	–
CC(C)c1cccc2nc3c(c(C(C)(C)C)c12)Cn1c-3cccc1=O	–	·	·	·	·	·
COc1ccc2c(c1)Cc1sc(NC(C)=O)nc1-2	–	–	–	77	–	–
Clc1ccc(-n2ncc3c(NCC4CCCO4)ncnc32)cc1 (stereo not drawn)	–	96	–	122	–	–
Cc1cc(C(=O)OCC(=O)N2CCN(C(=O)c3ccco3)CC2)c(C)n1-c1ccc(F)cc1	–	–	–	–	–	–
Cc1ccc(-c2noc(CSc3nc(N)cc(N)n3)n2)cc1	–	58	–	61	–	–
CN(C)S(=O)(=O)c1ccc(/C(O)=C2/C(=O)C(=O)N(CCN3CCCCC3)C2c2cccnc2)cc1 (stereo not drawn)	–	–	–	–	–	–
CNS(=O)(=O)c1cccc(C(=O)OCc2cc(Cl)cc3c2OCOC3)c1	–	–	–	–	–	–
Cc1ccc2cc3cc(C(=O)N4CCCCC4C)oc3nc2c1 (stereo not drawn)	–	–	–	65	–	–
Cc1c(C2Nc3ccccc3NC3=C2C(=O)CC(C)(C)C3)cnn1C (stereo not drawn)	–	–	–	–	–	–
CCN(c1ccccc1)c1nc2ccsc2c(=O)s1	–	–	–	–	–	–
Clc1ccc(-n2ncc3c(NCc4ccc5c(c4)OCO5)ncnc32)cc1	–	–	–	–	–	–
CC1(C)CC(NC(=O)c2coc(=O)c(Br)c2)CC(C)(C)N1	–	–	–	–	–	–
O=S(=O)(Nc1ncnc2sc3c(c12)CCC3)c1ccc(Cl)s1	–	–	–	–	–	–
Cc1cc2cc(CNC(=O)c3ccc4c(c3)OCO4)ccc2[nH]1	–	–	–	–	–	–
CC1=NC(C(F)(F)F)(C(F)(F)F)C2=C(CC(C)(C)CC2=O)N1Cc1ccco1	·	–	–	–	–	–
Cc1cccc(-n2ncc3c(Nc4ccc(F)cc4)ncnc32)c1	–	64.0	–	74.4	–	–
COc1cccc(C(=O)Nc2ccc(NC(=O)C(C)(C)C)cn2)c1	–	–	–	–	–	–
SMILES	MT1-MMP txn act	RORA act	Ec RNAP inh	SF1 activator	AP complement	TNAP act DEA
c1ccc(-n2ncc3c(NCC4CCCO4)ncnc32)cc1 (stereo not drawn)	–	57	–	81	·	–
O=C(Cc1ccccc1)Nc1ccccc1C(=O)O	–	·	·	·	·	·
Cc1cc(C(=O)CSc2nc3ccccc3o2)c(C)n1C1CC1	–	82	–	61	–	–
CCCCc1n[nH]c2c1/C(=N/O)CC(c1ccccc1)C2 (stereo not drawn)	–	–	–	–	–	–
COc1cccc(-c2nnc3n2N=C(c2cc(OC)ccc2OC)CS3)c1	–	–	–	–	–	–
Cc1cccc(-n2ncc3c(N4CCC5(CC4)OCCO5)ncnc32)c1	–	49	–	98	–	–
COc1ccc(-c2cc(C(=O)Nc3ccccc3SC)no2)cc1OC	–	–	–	–	–	–
Cc1ccc(N=Cc2nc(-c3ccco3)oc2O)cc1	–	–	–	104	–	–
CN(C)S(=O)(=O)c1ccc(NC(=O)c2ccccn2)cc1	–	57	–	74	–	–
CCc1c(C)nc2cc(-c3ccc(OC)cc3)[nH]n2c1=O	–	58	–	–	–	–
CSc1cccc(NS(=O)(=O)c2ccc(F)cc2)c1	–	–	–	–	34	–
C=C(C)CSc1nc2c(c(=O)[nH]c(=O)n2C)n1CCC(C)C	–	–	–	–	–	–
COCC(C)NC(=O)c1cc(-c2cccc(OC)c2)on1 (stereo not drawn)	–	–	–	71	–	–
COc1cccc(-c2cc(C(=O)Nc3ccccc3SC)no2)c1	–	66	–	–	–	–
CCOc1ccc(S(=O)(=O)N2CCN(c3ccccc3F)CC2)c2cccnc12	–	·	·	·	·	·
Cc1cccc(-n2ncc3c(N)ncnc32)c1	–	–	–	–	–	–
CCN(CC)S(=O)(=O)c1ccc(NC(=O)c2ccccn2)cc1	–	49	–	55	–	–
O=C(NCCCn1ccnc1)Nc1cccc2ccccc12	2.1	·	·	·	·	·
COc1ccccc1-n1cnc2cc(NCc3ccco3)ccc21	–	50.3	–	55.7	–	–
O=C(NCCc1c[nH]c2ccccc12)c1cnc2n(c1=O)CCS2	–	60	–	–	–	–
CC(C)N(Cc1nc(-c2ccc(Cl)cc2)no1)C(=O)CN(C)S(=O)(=O)c1ccc(Cl)cc1	–	–	21	–	–	–
O=C(N=C1SCC(=O)N1c1ccccc1Cl)c1ccco1	–	62.3	–	54.7	–	–
CN(C)S(=O)(=O)c1ccc(C(=O)Nc2ccccn2)cc1	–	–	–	–	–	–
Cc1c(C)[n+](=O)c2c(n1[O-])CCCCC2	–	–	–	–	–	–
CC1(C)Cc2nc3sc4c(=O)n(CC(=O)NCc5ccco5)cnc4c3cc2CO1	–	–	–	62	–	–
SMILES	MT1-MMP txn act	RORA act	Ec RNAP inh	SF1 activator	AP complement	TNAP act DEA
CC(C)N1CC(O)=C(c2nc3ccccc3[nH]2)C1=N	–	50.0	–	–	–	–
COCCn1c(C)cc(C(=O)COC(=O)c2ccc3ncsc3c2)c1C	–	–	–	52	–	–
Cc1ccc2nc(-c3ccccn3)oc2c1	–	–	–	–	–	–
c1ccc(-n2ncc3c(NC4CCCCCC4)ncnc32)cc1	–	77	–	91	–	–
CC(=O)Nc1ccc(-c2nc3c(C)cccc3[nH]2)cc1	–	–	·	99	·	·
COC(=O)C1=CN(CC2CCCO2)C=C(C(=O)OC)C1c1cc(OC)c(OC)c(OC)c1 (stereo not drawn)	–	–	–	–	–	–
CCC(C)NC(=O)c1ccccc1NS(=O)(=O)c1ccc(OC)c(OC)c1 (stereo not drawn)	–	–	–	–	–	–

High-throughput results from PubChem.
